Assay results from ChEMBL document CHEMBL1138113, “The design and synthesis of YC-1 analogues as probes for soluble guanylate cyclase” (Bioorg Med Chem Lett, 2006).

Legend:
Format in all cases: functional
[1] = molecular target: T1, Soluble guanylate cyclase (Homo sapiens) (UniProt Q02153+O75343+P33402+Q02108); assay: Ratio of activation of sGC by compound over that of control, in absence of carbon monooxide (basal activity 33+/-3 nmol/min/mg)
[2] = molecular target: Soluble guanylate cyclase (Homo sapiens, UniProt O75343+P33402+Q02108+Q02153); assay: Effect on YC-1 mediated activation of sGC in presence of carbon monoxide
Soluble guanylate cyclase, sequence (Q02153 whole entry): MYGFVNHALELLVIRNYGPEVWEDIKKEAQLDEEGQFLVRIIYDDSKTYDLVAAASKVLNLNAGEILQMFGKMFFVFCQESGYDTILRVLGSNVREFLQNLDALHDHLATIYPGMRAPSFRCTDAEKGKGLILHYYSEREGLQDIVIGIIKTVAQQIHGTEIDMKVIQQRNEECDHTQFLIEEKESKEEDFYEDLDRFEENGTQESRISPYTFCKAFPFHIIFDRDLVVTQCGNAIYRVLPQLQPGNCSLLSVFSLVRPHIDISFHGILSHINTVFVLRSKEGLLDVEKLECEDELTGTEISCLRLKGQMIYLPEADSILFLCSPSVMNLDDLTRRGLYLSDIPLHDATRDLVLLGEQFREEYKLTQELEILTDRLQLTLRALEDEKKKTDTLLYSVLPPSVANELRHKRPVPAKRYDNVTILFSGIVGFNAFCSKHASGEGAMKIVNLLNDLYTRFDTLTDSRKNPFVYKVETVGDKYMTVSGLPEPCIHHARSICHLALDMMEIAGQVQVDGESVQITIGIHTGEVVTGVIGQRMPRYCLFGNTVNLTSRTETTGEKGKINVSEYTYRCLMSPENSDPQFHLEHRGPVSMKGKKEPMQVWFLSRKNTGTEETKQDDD
Soluble guanylate cyclase, sequence (O75343 whole entry): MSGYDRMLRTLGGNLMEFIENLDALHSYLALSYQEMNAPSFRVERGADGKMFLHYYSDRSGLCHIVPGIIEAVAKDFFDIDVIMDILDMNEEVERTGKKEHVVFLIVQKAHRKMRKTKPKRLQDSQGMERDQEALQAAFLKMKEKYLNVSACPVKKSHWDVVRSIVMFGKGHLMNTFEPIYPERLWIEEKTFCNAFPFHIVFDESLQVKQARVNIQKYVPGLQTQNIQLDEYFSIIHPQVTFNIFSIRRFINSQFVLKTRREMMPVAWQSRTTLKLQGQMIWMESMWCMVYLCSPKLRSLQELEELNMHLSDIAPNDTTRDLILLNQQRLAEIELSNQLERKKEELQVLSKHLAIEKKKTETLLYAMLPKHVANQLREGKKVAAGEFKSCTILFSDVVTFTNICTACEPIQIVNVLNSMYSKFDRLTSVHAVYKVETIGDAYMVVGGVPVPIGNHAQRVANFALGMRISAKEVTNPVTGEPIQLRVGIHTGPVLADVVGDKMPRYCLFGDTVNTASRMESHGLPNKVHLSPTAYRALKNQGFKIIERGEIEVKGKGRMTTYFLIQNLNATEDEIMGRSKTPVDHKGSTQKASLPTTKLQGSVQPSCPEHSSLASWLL
Soluble guanylate cyclase, sequence (P33402 whole entry): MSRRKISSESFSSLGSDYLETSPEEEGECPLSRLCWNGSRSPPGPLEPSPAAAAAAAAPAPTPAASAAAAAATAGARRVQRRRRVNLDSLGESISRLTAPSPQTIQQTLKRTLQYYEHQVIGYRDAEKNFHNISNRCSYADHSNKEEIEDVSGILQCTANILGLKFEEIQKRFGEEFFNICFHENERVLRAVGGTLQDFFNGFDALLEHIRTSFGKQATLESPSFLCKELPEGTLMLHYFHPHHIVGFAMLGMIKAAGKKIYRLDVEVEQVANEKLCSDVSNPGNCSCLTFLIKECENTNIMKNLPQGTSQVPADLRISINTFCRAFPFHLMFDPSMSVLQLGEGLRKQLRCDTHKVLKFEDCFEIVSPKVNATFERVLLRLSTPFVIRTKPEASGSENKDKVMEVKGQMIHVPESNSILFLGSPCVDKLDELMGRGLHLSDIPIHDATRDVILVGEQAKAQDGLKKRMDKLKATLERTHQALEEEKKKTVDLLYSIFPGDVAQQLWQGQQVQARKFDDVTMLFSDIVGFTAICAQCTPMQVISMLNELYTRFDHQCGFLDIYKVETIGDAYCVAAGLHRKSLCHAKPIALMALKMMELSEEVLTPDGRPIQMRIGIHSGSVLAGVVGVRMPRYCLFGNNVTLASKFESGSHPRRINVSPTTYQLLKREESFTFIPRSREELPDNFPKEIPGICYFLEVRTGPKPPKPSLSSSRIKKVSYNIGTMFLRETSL
Soluble guanylate cyclase, sequence (Q02108 whole entry): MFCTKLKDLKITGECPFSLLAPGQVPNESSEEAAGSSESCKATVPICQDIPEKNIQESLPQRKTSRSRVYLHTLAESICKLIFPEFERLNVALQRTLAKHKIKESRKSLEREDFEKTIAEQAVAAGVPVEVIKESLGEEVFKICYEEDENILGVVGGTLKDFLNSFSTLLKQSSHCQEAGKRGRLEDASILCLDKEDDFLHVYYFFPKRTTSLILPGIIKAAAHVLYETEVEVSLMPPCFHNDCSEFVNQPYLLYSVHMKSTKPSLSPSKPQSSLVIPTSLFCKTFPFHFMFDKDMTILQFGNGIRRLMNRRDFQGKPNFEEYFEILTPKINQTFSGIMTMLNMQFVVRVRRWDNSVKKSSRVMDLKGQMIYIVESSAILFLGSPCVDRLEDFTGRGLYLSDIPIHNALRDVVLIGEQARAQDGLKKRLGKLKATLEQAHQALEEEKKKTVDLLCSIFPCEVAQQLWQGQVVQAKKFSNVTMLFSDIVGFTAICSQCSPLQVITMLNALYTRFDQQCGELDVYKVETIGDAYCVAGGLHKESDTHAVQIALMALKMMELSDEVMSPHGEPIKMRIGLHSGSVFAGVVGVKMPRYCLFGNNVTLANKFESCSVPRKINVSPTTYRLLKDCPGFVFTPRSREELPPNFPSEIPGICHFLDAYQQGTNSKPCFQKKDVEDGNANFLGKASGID
Method in brief: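 Purified sGC from a baculovirus/Sf9 expression system, measured with CO by end-point assay in 4% v/v DMSO across a range of YC-1 concentrations, with and without a fixed level of the test compound. Assays ran 2 min in triplicate, and errors are mean + range/2. EC50 came from a four-parameter logistic fit.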

[3] = molecular target: T1, Soluble guanylate cyclase (Homo sapiens); assay: Ratio of activation of sGC by compound over that of control, in presence of carbon monooxide (basal activity 33+/-3 nmol/min/mg in absence of CO)

Activity [1] | EC50 [2] [µM] | Activity [3] | Structure (SMILES)
3.4 | 21.9 | 29 | [N-]=[N+]=Nc1ccc2c(-c3ccc(CO)o3)nn(Cc3ccccc3)c2c1
4.7 | – | 20.3 | [N-]=[N+]=Nc1ccc(Cn2nc(-c3ccc(CO)o3)c3ccccc32)cc1
1.7 | – | 4.4 | [N-]=[N+]=Nc1ccc2c(c1)c(-c1ccc(CO)o1)nn2Cc1ccccc1
9.2 | – | 139 | OCc1ccc(-c2nn(Cc3ccccc3)c3ccccc23)o1
2 | – | 7.1 | [N-]=[N+]=Nc1cccc(Cn2nc(-c3ccc(CO)o3)c3ccccc32)c1
